Screening results from PubChem.
ATG4B inhibitor: ATG4B protease inhibitors, primary screen, biochemical, fluorescence, uHTS | Cysteine protease ATG4B (Homo sapiens), Q9Y4P1 | ATG4B cleavage of LC3-PLA2, NBD-HPC fluorescence, 1 h | inhibition, % at 8.33 µM | 340,000 tested, 0.51% active | AID 504462, 2011; in the data active = inhibition above about 40%
Target sequence (Q9Y4P1 whole entry, looked up): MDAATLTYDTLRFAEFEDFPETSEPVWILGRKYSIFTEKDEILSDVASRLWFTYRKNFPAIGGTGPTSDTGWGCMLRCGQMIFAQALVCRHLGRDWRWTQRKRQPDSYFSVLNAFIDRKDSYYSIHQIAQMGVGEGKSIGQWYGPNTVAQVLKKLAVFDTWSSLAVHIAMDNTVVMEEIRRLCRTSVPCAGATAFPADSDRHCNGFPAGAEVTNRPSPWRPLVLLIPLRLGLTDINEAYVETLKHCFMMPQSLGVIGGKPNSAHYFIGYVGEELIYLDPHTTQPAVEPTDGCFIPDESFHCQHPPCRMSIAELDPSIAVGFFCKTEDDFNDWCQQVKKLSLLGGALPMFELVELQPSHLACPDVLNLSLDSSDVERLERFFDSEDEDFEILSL
MPTP inh: mitochondrial permeability transition pore inhibitors, primary screen, biochemical, isolated mouse mitochondria, absorbance; Ca2+ swelling absorbance, 30 min; AID 602449, 2012; inhibition, % at 10 µM; 360,000 tested, 1.4% active;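 active = inhibition of 50% or more, scaled per plate between neutral and stimulator controls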
MC4R barr agon: MC4R agonists recruiting beta-arrestin, primary screen, cell-based, luminescence, agonist arm of biased-ligand search | U2OS MC4R beta-arrestin complementation; percent of melanotan II response, DMSO zero | 360,000 tested, 0.98% active | AID 540308, 2011 | activation, % at 8.9 µM;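 active = activation above a per-plate cutoff, the mean activation of sample wells on that plate plus 3 SD, cut at about 8% in these data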
Target sequence (P32245 whole entry, looked up): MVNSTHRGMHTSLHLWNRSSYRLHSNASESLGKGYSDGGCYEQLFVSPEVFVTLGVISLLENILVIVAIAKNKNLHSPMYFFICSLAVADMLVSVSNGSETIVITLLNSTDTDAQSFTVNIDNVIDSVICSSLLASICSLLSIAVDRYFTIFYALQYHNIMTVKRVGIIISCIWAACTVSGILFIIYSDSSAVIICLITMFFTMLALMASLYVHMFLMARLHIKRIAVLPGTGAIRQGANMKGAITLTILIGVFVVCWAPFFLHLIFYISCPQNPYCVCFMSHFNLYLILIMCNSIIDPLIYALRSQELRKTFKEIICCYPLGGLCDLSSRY
MC4R antagonist: MC4R antagonists of cAMP signaling, primary screen, cell-based, TR-FRET, antagonist arm of biased-ligand search. Melanocortin receptor 4 (Homo sapiens), P32245. MC4R-expressing cells, MTII-stimulated cAMP, LANCE TR-FRET. inhibition, % at 6.5 µM. 360,000 tested, 0.48% active. AID 540295, 2011;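 active = inhibition above its plate's cutoff, the mean of tested wells on that plate plus 3 SD, cut at about 29% in these data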
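Assay system: U2OS-MC4R stable cell line; Also added: Melanotan II; Technique: Eu-cAMP/anti-cAMP TR-FRET, emission 671 nm; Times: 30-min compound, 1-h challenge, 1-h detection, room temperature.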
SMARCA2 activ: SMARCA2 (BRM) function activators, primary screen, cell-based, luminescence, high throughput; MG213 cells, MMTV-luciferase reporter, dexamethasone, overnight; activation, % at 9.1 µM; 370,000 tested, 1% active; AID 652017, 2013; in the data active = activation above about 7.8%
MPTP counter: fluorescence retest of MPTP screen hits in isolated mitochondria, single concentration; shares compounds with MPTP inh; membrane potential, Rhodamine 123 fluorescence; inhibition, % at 10 µM; 5,000 tested, 78% active; AID 624504, 2012; in the data active = inhibition above about 22%
MPTP abs DR: mitochondrial permeability transition pore inhibitors, dose response, biochemical, absorbance, uHTS hits; IC50, µM; isolated mitochondria swelling; shares compounds with MPTP inh; 780 tested, 58% active; in the data active = IC50 below about 20 µM
MPTP counter DR: fluorescent counter-screen in isolated mitochondria, dose response, counter-screen for MPTP inhibitor project, biochemical, fluorescence, uHTS hits; shares compounds with MPTP inh; isolated mitochondria counterscreen, fluorescence read-out; IC50, µM; 780 tested, 49% active; in the data active = IC50 below about 80 µM
SMARCA2 act conf: SMARCA2 (BRM) function activators, confirmation, cell-based, luminescence, triplicate | shares compounds with SMARCA2 activ | MG213 cells, MMTV-luciferase with dexamethasone, overnight; MG213 cells expressing E1A, Rb sequestered; DMSO wells 0%, reference activator 100% | activation, % at 9.1 µM | AID 652260, 2013 | 3,500 tested, 30% active;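 active = activation above its plate's cutoff, the mean activation of tested wells plus 3 SD, cut at about 7.9% in these data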
VP16 Luc act: GAL4-VP16 luciferase reporter activation, counter-screen for SMARCA2 (BRM) activator project, cell-based, pG5luc, luminescence, high throughput | shares compounds with SMARCA2 activ | HEK293 GAL4-VP16 pG5luc reporter; scaled: DMSO wells 0%, SAHA wells 100% | activation, % at 9.1 µM | 3,500 tested, 41% active | AID 686939, 2013;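 active = activation above the solvent-only control well mean plus 3 SD, averaged across control plates, cut at about 5.2% in these data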
Large screens that a line does not name were inactive (follow-up assays come after a bar, where shown). Sampled rows, rich in hits. Any-hit rate of the full collection: about 4.1%.

Cc1ccc(-n2nc3c(c2NC(=O)c2ccco2)CS(=O)(=O)C3)cc1C	SMARCA2 activ 8.8 | SMARCA2 act conf inactive | VP16 Luc act inactive
COc1ccc(/C=N/NC(=O)CSc2nnc(CCCc3ccc(OC)c(C)c3)o2)cc1	none
CCN(CC)CCCNC(=O)c1ccc2c3n(nc2c1)-c1ccc(Cl)cc1CO3	SMARCA2 activ 11 | SMARCA2 act conf 23 | VP16 Luc act 7.2
COC(=O)[C@]12C[C@H](CC(=O)N3CCOCC3)C(=O)N(Cc3ccc(Cl)cc3Cl)C1=C[C@H](C(C)(C)C)O[C@@H]2C	none (no result: ATG4B inhibitor, MPTP inh, MC4R barr agon, MC4R antagonist)
O=C(NCCc1c[nH]c2ccccc12)OCc1cn(-c2ccc(F)cc2F)nn1	none (no result: ATG4B inhibitor, MPTP inh, MC4R barr agon, MC4R antagonist)
Cc1oc(C(C)(C)C)cc1C(=O)NCc1ccc2c(c1)OCO2	MPTP inh 63, SMARCA2 activ 8.8 | MPTP counter 28 | SMARCA2 act conf inactive | VP16 Luc act inactive
CCc1ccc(-c2cc3c(=O)n(CC(=O)NCCCN4CCC(Cc5ccccc5)CC4)nc(C)n3n2)cc1	MPTP inh 98, SMARCA2 activ 10 | MPTP counter inactive | MPTP abs DR 3 | MPTP counter DR inactive | SMARCA2 act conf inactive | VP16 Luc act inactive
CC1(C)CC(=O)C(=Cc2cn(-c3ccccc3)nc2-c2ccc(Cl)cc2)C(=O)C1	none
CC(=O)OCCCN1CCC2(CCCCC2)C1=O	none (no result: ATG4B inhibitor, MPTP inh, MC4R barr agon, MC4R antagonist)
COc1ccc(CNc2nc3ccccc3n2C(C)C)c(O)c1	none
COc1ccc(-c2cc(C(=O)NN=Cc3ccc(C)s3)[nH]n2)cc1	none (no result: ATG4B inhibitor, MPTP inh, MC4R barr agon, MC4R antagonist)
Cc1ccc2nc(-c3ccc(N4C(=O)CC(N5CCN(CCO)CC5)C4=O)cc3)sc2c1 (stereo unspecified)	MPTP inh 94, SMARCA2 activ 8.6 | MPTP counter inactive | MPTP abs DR 19 | MPTP counter DR inactive | SMARCA2 act conf inactive | VP16 Luc act inactive
CCOc1ccc(NC(=O)NN2C(C)CCCC2C)cc1 (stereo unspecified)	SMARCA2 activ 14.7 | SMARCA2 act conf inactive | VP16 Luc act inactive
O=C(CN1C(=O)C2(OCCCO2)c2ccccc21)NCc1ccc2ccccc2c1	none (no result: ATG4B inhibitor, MPTP inh, MC4R barr agon, MC4R antagonist)
CCOC(=O)COc1ccc2ccccc2c1/C=C/[N+](=O)[O-]	none
Cc1cccc(CS(=O)(=O)c2nnc([C@H](Cc3ccccc3)NC(=O)OC(C)(C)C)o2)c1	none (no result: SMARCA2 activ)
CC(=O)Nc1ccc(NC(=O)C(C)Oc2ccc(Cl)cc2Cl)cc1 (stereo unspecified)	none
COCCCn1c2nc3ccccc3nc2c2c(=O)n(-c3ccccc3OC)cnc21	none
CC1CCCC(C)N1CCCNC(=O)c1ccc2nc(N3CCCCC3)sc2c1 (stereo unspecified)	SMARCA2 activ 18 | SMARCA2 act conf 9.8 | VP16 Luc act 17
N#CCCn1cc(/C=N/O)c(-c2ccc(F)cc2)n1	none
O=Nc1c2cc(-c3ccccc3)[nH]nc-2c2ccccc12	SMARCA2 activ 8.5 | SMARCA2 act conf 9.8 | VP16 Luc act 5.5
CCOc1ccc(OCc2cccc(C(=O)Nc3ccc(CN4CCCCC4)cc3)c2)cc1	MPTP inh 87, SMARCA2 activ 12 | MPTP counter inactive | MPTP abs DR 2.4 | MPTP counter DR 43 | SMARCA2 act conf 14 | VP16 Luc act 10
CC(C)(C)C(=O)c1c(N)[nH]c(C(=O)c2ccccc2)c1-c1ccc([N+](=O)[O-])cc1	none (no result: ATG4B inhibitor, MPTP inh, MC4R barr agon, MC4R antagonist)
COC(=O)c1cc2c(c3c4ccccc4n(S(C)(=O)=O)c13)C(=O)N(Cc1ccccc1)C2	none (no result: ATG4B inhibitor, MPTP inh, MC4R barr agon, MC4R antagonist)
O=C(COc1ccccc1Br)NCc1ccco1	SMARCA2 activ 13 | SMARCA2 act conf inactive | VP16 Luc act inactive
CCN1/C(=C/c2cc[n+](CCCS(=O)(=O)[O-])c3ccccc23)Sc2ccccc21	none
O=C(CN1C(=O)NC2(CCc3ccccc32)C1=O)NCC(=O)Nc1ccc(F)cc1 (stereo unspecified)	SMARCA2 activ 8.2 | SMARCA2 act conf inactive | VP16 Luc act inactive
COc1ccc(CSc2nc3nc(C)cc(C)n3n2)cc1F	none
COc1ccc(NC(=O)c2ccc(-c3ccc(-c4noc(C)n4)cc3C)cc2)cc1N1CCN(C)CC1	MPTP inh 81, SMARCA2 activ 13 | MPTP counter inactive | SMARCA2 act conf 17 | VP16 Luc act inactive
Cn1c(NCc2ccc(Cl)cc2)nc2ccccc21	SMARCA2 activ 8.3 | SMARCA2 act conf 8.3 | VP16 Luc act 11
Oc1ccccc1CNc1cnc2ccccc2c1	MPTP inh 71, SMARCA2 activ 11 | MPTP counter 59 | SMARCA2 act conf 9.5 | VP16 Luc act 8.8
c1coc(CNc2nc3ccccc3s2)c1	SMARCA2 activ 9.7 | SMARCA2 act conf 15.0 | VP16 Luc act 12.2
CCN(CC)CCn1c(=N)n(CC(O)COc2cccc(C)c2)c2ccccc21 (stereo unspecified)	MPTP inh 71, SMARCA2 activ 8.3 | MPTP counter inactive | MPTP abs DR 4.5 | MPTP counter DR 66 | SMARCA2 act conf inactive | VP16 Luc act inactive
C/C(=C/c1nc(N)n(Cc2ccccc2)c1Cc1ccccc1)Cn1[nH]c(=O)n(-c2ccccc2)c1=O	none (no result: ATG4B inhibitor, MPTP inh, MC4R barr agon, MC4R antagonist)
Cc1cccc(-c2nsc(SCC(=O)Nc3ccc4c(c3)OCO4)n2)c1	MPTP inh 54, SMARCA2 activ 9.7 | MPTP counter 65 | SMARCA2 act conf inactive | VP16 Luc act inactive
COc1ccc2nc3cc(Cl)ccc3c(Nc3cc(CN4CCCC4)c(O)c(CN4CCCC4)c3)c2n1	MPTP inh 72, SMARCA2 activ 68 (no result: ATG4B inhibitor) | MPTP counter inactive | SMARCA2 act conf 256 | VP16 Luc act inactive
